Assay outcomes: PubChem, several laboratories
Only some compounds are listed: those with a hit (about 2.5% of all), similar ones and a draw of the others.
PHOSPHO1 inh = inhibitors of human PHOSPHO1 phosphatase. Q8TCT1. recombinant PHOSPHO1, absorbance phosphatase assay. inhibition, % at 13.3 µM. hit rate 1.1% among 290,000; in the data active = inhibition above about 60%
PfGluPho inh = PfG6PD (Plasmodium falciparum) enzyme inhibition; PfGluPho enzyme, NADPH resazurin-diaphorase fluorescence; hit rate 0.78% among 350,000; inhibition, % at 20 µM;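 active = inhibition reaching at least a set limit at 20 µM in the primary screen, cut at about 59% in these data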
TbHK1 inh = blocks Trypanosoma brucei hexokinase 1 activity. recombinant TbHK1, G6PDH-coupled NADH A340. hit rate 0.11% among 220,000. inhibition, % at 10 µM;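 active = inhibition of 50% or more in the single-dose primary screen; inactive = inhibition below 50%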
HKDC1 inh = inhibitors of human hexokinase HKDC1; recombinant HKDC1, G6PDH/diaphorase resazurin coupled fluorescence; inhibition, % at 20 µM; hit rate 0.16% among 340,000; AID 493160;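 active = inhibition above about 35% when tested at 20 µM, limit read from the data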
Target sequence (Q2TB90 whole entry, looked up): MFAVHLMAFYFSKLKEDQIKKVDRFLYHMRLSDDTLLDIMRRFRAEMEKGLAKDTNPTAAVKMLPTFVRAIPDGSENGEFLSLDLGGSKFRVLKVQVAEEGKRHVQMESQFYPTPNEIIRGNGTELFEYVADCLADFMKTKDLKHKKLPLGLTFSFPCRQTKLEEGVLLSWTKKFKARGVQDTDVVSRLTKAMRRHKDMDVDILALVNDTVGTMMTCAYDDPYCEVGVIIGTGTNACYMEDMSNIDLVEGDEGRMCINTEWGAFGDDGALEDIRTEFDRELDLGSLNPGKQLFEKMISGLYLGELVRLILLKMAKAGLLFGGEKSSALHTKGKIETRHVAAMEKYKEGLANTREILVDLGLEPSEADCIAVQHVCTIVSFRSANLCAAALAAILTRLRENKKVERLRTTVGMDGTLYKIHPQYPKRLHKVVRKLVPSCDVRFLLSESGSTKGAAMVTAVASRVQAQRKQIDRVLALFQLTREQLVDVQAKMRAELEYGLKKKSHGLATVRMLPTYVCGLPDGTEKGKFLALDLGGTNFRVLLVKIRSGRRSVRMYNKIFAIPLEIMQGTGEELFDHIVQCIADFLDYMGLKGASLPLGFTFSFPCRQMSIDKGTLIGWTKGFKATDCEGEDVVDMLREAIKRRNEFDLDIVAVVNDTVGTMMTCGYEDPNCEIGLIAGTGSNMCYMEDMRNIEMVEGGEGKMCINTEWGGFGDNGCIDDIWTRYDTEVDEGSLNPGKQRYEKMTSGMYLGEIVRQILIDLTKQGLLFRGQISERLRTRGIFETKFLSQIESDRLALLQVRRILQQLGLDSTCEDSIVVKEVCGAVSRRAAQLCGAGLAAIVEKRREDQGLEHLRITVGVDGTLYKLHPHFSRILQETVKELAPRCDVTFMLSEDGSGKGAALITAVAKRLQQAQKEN
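Test system: Recombinant HKDC1 (HK5) hexokinase enzyme, produced in-house | Input: HKDC1 at 5 µg/mL | Buffer or medium: Tris pH 8.0 buffer with MgCl2, Tween-20, BSA, BME | Schedule: 90 min reaction incubation at room temperature, dark | Technique: Resazurin-to-resorufin fluorescence via G6PDH and diaphorase coupling, 525/613 nm | Controls: DMSO wells with and without enzyme mix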
EP2 mod = modulates human prostaglandin E2 receptor EP2 signaling. P43116. EP2-expressing cells, cAMP HTRF FRET, PGE2 co-stimulation. induction, % at 25 µM. hit rate 0.83% among 260,000;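 active = compounds whose cAMP rise, as percent of the full-agonist control response, exceeds 60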;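 note: rat C6 glioma line stably carrying human EP2 under a CMV promoter; the protocol text gives 20 µM as final concentration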
EP2 antag = EP2 receptor (human) inhibition; C6 glioma cells expressing human EP2, cAMP TR-FRET; cells stimulated with saturating PGE2; inhibition, % at 25 µM; hit rate 0.52% among 260,000; AID 1422;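 active = percent inhibition above 40 after rounding to a whole number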;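 note: rat C6 glioma host cells with rolipram phosphodiesterase inhibitor present; the protocol text gives 20 µM as final concentration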
Hits are given with their value.

`COc1cc2[nH]c(=S)nc(NCCC(C)C)c2cc1OC` gave PHOSPHO1 inh inactive, PfGluPho inh inactive, TbHK1 inh inactive, HKDC1 inh inactive, EP2 mod inactive and EP2 antag inactive.
Screening COC(=O)C1=C(NC(=O)c2ccccc2C)CCS1 returned PHOSPHO1 inh inactive, PfGluPho inh inactive, TbHK1 inh inactive, HKDC1 inh inactive, EP2 mod inactive and EP2 antag inactive.
For CCOc1ccc(/C(O)=C2/C(=O)C(=O)NC2c2cc(OC)ccc2OC)cc1 (stereo not drawn) the results were EP2 mod inactive and EP2 antag inactive.
For COC(=O)C1=CN(Cc2ccc(OC)cc2)C=C(C(=O)OC)C1c1ccsc1 the results were PHOSPHO1 inh inactive, PfGluPho inh inactive, TbHK1 inh inactive, HKDC1 inh inactive, EP2 mod 61 and EP2 antag inactive.
`O=C(CSc1nnc2c3ccccc3nc(Cc3ccccc3)n12)NC1CC1` gave EP2 mod inactive and EP2 antag inactive.
For COc1ccc(C(=O)CSc2nnc(-c3cccnc3)n2Cc2ccco2)cc1 the results were PHOSPHO1 inh 92, PfGluPho inh inactive, TbHK1 inh inactive, HKDC1 inh inactive, EP2 mod inactive and EP2 antag inactive.
Screening CCOCCn1c(SCCCc2ccccc2)nc2c1c(=O)[nH]c(=O)n2C returned PHOSPHO1 inh inactive, PfGluPho inh inactive, TbHK1 inh inactive, HKDC1 inh inactive, EP2 mod 62 and EP2 antag inactive.
For O=C(CSc1ccc2nnc(-c3cccnc3)n2n1)NCc1ccco1 the results were PHOSPHO1 inh inactive, PfGluPho inh inactive, TbHK1 inh inactive, HKDC1 inh inactive, EP2 mod inactive and EP2 antag inactive.
For COc1cccc(NC(=O)c2c(NC(=O)c3ccccc3C)sc(C)c2C)c1 the results were EP2 mod inactive and EP2 antag inactive.
For CCOC(=O)CCSc1nc(-c2ccc3c(c2)OCO3)cc(C(F)(F)F)c1C#N the results were PHOSPHO1 inh inactive, PfGluPho inh inactive, TbHK1 inh inactive, HKDC1 inh inactive, EP2 mod inactive and EP2 antag inactive.
Cc1nnc2sc(SCC(=O)N3CCC(C)CC3)nn2c1=O was read as PHOSPHO1 inh 66, PfGluPho inh inactive and HKDC1 inh inactive.
Screening COc1cccc(CC(=O)N[C@H](C)Cn2nnc3ccccc32)c1 returned EP2 mod inactive and EP2 antag inactive.
For CC(=O)c1c(C)oc2c1cc(O)c1ccccc12 the results were PHOSPHO1 inh inactive, PfGluPho inh inactive, TbHK1 inh inactive, HKDC1 inh inactive, EP2 mod inactive and EP2 antag inactive.
Screening COc1c(C)cc(Br)cc1C(=O)Nc1ccc(Cc2ccncc2)cc1 returned PHOSPHO1 inh inactive, PfGluPho inh inactive, TbHK1 inh inactive, HKDC1 inh inactive, EP2 mod 64 and EP2 antag inactive.
Screening Cc1ccc(C)c2[nH]c(=O)c(CN(C(=S)NCc3ccccc3)C3CCCCC3)cc12 returned EP2 mod 63.9 and EP2 antag inactive.
COc1ccc(N2C(=O)C(Cl)=C(Nc3ccccc3O)C2=O)cc1 was read as PHOSPHO1 inh 70, PfGluPho inh inactive, TbHK1 inh inactive, HKDC1 inh inactive, EP2 mod inactive and EP2 antag inactive.
For COc1ccc(NC(=O)N(C2CCCCC2)C(C)c2ccco2)c(OC)c1 (stereo not drawn) the results were PHOSPHO1 inh inactive, PfGluPho inh inactive, TbHK1 inh inactive, HKDC1 inh inactive, EP2 mod 61.1 and EP2 antag inactive.
O=C(Cc1n[nH]c(=O)c2ccccc12)OCC(=O)N(Cc1ccccc1)Cc1ccccc1 was read as PHOSPHO1 inh inactive, PfGluPho inh inactive, TbHK1 inh inactive, HKDC1 inh inactive, EP2 mod 63.1 and EP2 antag inactive.
Cc1cc(NS(=O)(=O)c2ccc(NC(=O)CSc3nc4ncc(Br)cc4[nH]3)cc2)nc(C)n1 was read as PHOSPHO1 inh 72, PfGluPho inh inactive, TbHK1 inh inactive, HKDC1 inh inactive, EP2 mod inactive and EP2 antag inactive.
For O=C(C(Cc1ccccc1)N1C(=O)c2ccccc2C1=O)N1CCc2ccccc21 (stereo not drawn) the results were PHOSPHO1 inh inactive, PfGluPho inh inactive, TbHK1 inh inactive, HKDC1 inh inactive, EP2 mod 63.6 and EP2 antag inactive.
For CCOc1ccc2[nH]c(=O)c(CN(Cc3cccnc3)C(=O)c3ccccc3Cl)cc2c1 the results were EP2 mod inactive and EP2 antag 72.3.
